Compounds with a hit are over-represented: about 0.79% of the library has one in this group of screens.
mIAP act – activators of mouse IAP, primary screen, biochemical, luminescence, uHTS; muIAP, CDP-Star luminescence, 30 min; active compounds read high; 1 = vehicle-only enzyme signal, 0 = enzyme-free wells; activation factor at 10 µM; hit rate 0.24% among 330,000; AID 2805, 2010;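 active = activation factor of at least 2 at 20 µM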
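Assay system: mouse IAP enzyme; Reagent: CDP-Star chemiluminescent phosphatase substrate; Compound: DMSO-dissolved test compounds; Incubation: 30 min, room temperature; Technique: luminescence from enzymatic CDP-Star hydrolysis; Controls: DMSO-only wells and no-enzyme negative control.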
hIAP activ – human IAP activators, primary screen, biochemical, luminescence, uHTS. purified human IAP, CDP-Star luminescence, 30 min; active compounds read high; 1 = vehicle-only enzyme, 0 = enzyme-free background. hit rate 0.16% among 330,000. activation factor at 10 µM. Intestinal-type alkaline phosphatase (Homo sapiens), P09923;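 active = activation factor of the enzyme at least 2-fold when tested at 20 µM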
Target sequence (P09923 whole entry, looked up): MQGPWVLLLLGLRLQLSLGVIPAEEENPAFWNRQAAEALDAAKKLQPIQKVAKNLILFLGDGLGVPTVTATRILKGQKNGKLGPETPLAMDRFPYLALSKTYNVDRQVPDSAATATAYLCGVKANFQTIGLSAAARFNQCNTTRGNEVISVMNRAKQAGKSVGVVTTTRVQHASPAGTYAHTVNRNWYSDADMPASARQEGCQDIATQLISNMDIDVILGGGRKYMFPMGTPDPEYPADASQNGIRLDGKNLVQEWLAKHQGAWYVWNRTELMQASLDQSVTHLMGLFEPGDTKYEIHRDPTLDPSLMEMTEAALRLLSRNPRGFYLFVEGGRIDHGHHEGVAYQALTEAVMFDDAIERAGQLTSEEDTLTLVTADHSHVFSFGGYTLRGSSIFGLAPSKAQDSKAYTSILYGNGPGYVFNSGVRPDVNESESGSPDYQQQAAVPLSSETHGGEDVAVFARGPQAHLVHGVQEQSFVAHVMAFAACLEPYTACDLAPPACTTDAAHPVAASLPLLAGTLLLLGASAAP
mIAP block – inhibitors of mouse IAP, primary screen, biochemical, luminescence, uHTS | intestinal alkaline phosphatase [Mus musculus] | purified mouse IAP, CDP-Star luminescence, 30 min | hit rate 0.2% among 330,000 | AID 2806, 2010 | inhibition, % at 10 µM;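 active = inhibition of at least 40% at 10 µM in the primary screen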;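 also: plate controls were DMSO with enzyme for no effect and no enzyme wells for full effect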
bIAP act – bovine intestinal alkaline phosphatase activators, primary screen, biochemical, bovine IAP, CDP-star luminescence. alkaline phosphatase, intestinal [Bos taurus]. purified bovine IAP, 30 min; active compounds read high; fold of DMSO-control signal, blank-subtracted. activation factor at 20 µM. hit rate 0.17% among 200,000. AID 1016, 2008;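 active = activation factor of 2 or more at 20 µM, a signal rise over negative controls twice the positive control's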
bIAP inhibitor – bovine intestinal alkaline phosphatase inhibitors, primary screen, selectivity assay for TNAP inhibitor project, biochemical, bovine IAP, CDP-star luminescence. inhibition, % at 20 µM. alkaline phosphatase, intestinal [Bos taurus]. 190,000 tested, under 10 active. purified bovine IAP, 30 min. AID 1019, 2008;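 active = over 50% inhibition of intestinal alkaline phosphatase at 20 µM in the single-dose screen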
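test system = bovine IAP enzyme | medium = DEA buffer 100 mM, pH 9.8, with MgCl2 1.0 mM, ZnCl2 0.02 mM | detection = luminescence | dosing = single compound dose of 20 µM, 2% DMSO final | incubation = 30 min reaction at room temperature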
hIAP inh – human IAP inhibitors, primary screen, biochemical, luminescence, uHTS. Intestinal-type alkaline phosphatase (Homo sapiens), P09923. hit rate 0.12% among 330,000. inhibition, % at 10 µM. purified IAP, CDP-Star luminescence, 30 min;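 active = inhibition reaching a set limit with compound at 10 µM in the primary screen, cut at about 35% in these data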;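 also: plate controls were DMSO wells with enzyme for no effect and no-enzyme buffer wells for full effect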
The depositor's hits bear a star; i = inactive; · = no result shown.

SMILES	mIAP act	hIAP activ	mIAP block	bIAP act	bIAP inhibitor	hIAP inh
C=CCOC(=O)C1=C[C@H](c2ccc(Br)cc2)C[C@H](OCc2ccc(CO)cc2)O1	1.03	0.946	-2.6	·	·	5.4
Cc1cc(=O)n2[nH]c(C(=O)O)nc2n1	0.878	1.13	12.2	0.9	6.5	-13.0
CCOC(=O)CNC(=O)c1ccc(Br)s1	1.05	0.933	-5.4	·	·	6.7
CCc1ccc(NC(=O)C(CC)Sc2nc3cc4c(cc3c(=O)n2Cc2ccco2)OCO4)cc1 (stereo unspecified)	1.27	1.06	-27.4	2.9*	-190.7	-6.5
O=C(Nc1ccc2ccccc2c1)c1cn(-c2ccccc2)nc1-c1cccs1	2.14*	0.867	-114.0	1	-2.2	13.3
FC(F)(F)Sc1ccc(NC(=S)NCc2ccccc2)cc1	2.32*	0.999	-132.2	·	·	0.1
COc1ccccc1NC(=O)C(C)OC(=O)Cc1ccsc1 (stereo unspecified)	1.04	1.05	-4.0	·	·	-5.4
Cc1cccc(S(=O)Cc2ccc(C(=O)N3CCOCC3)o2)c1 (stereo unspecified)	0.983	1.07	1.7	·	·	-7.5
OCC[C@H]1C[C@H](O)[C@@H](O)[C@]2(OCCc3ccccc32)O1	1.08	1.14	-8.0	·	·	-14.0
CC1CCCCC12NC(=O)N(CC(=O)NCCc1c[nH]c3ccccc13)C2=O (stereo unspecified)	1.07	0.966	-7.0	·	·	3.4
CC1CCCCC1NC(=S)Nc1ccc(SC(F)F)cc1 (stereo unspecified)	3.27*	1.1	-227.4	0.8	20.6	-10.5
C/C=C\C(=O)Nc1cccc(C2=NOC3(C2)C[C@@H](C(N)=O)N(C(=O)c2ccccc2)C3)c1 (stereo partly specified)	0.565	0.916	43.5*	·	·	8.4
CN(Cc1ncc[nH]1)Cc1cn(-c2ccccc2)nc1-c1ccc2c(c1)OCO2	1.13	1.14	-13.0	·	·	-13.7
COc1ccc(C=NNc2ccc([N+](=O)[O-])cc2S(=O)(=O)Nc2ccccc2C(=O)O)cc1OC	0.585	0.907	41.5*	·	·	9.3
Cc1cc(C(=O)C(=O)O)c(C)n1-c1ccc(Cl)c(Cl)c1	1.01	1.08	-1.2	2.5*	-146.5	-8.0
NS(=O)(=O)c1ccc(-c2ccc(C=O)o2)cc1	0.731	0.864	26.9	1	-4.1	13.6
CCN1/C(=C/c2ccc3cc(C)ccc3[n+]2CC)Sc2cc(C)c(C)cc21	0.834	0.682	16.6	0.3	·	31.8
COc1ccc(OC)c(S(=O)(=O)NCC(c2cccs2)N2CCc3ccccc3C2)c1 (stereo unspecified)	0.974	0.982	2.6	·	·	1.8
CC(=O)Nc1ccc(S(=O)(=O)NCC(=O)NNC(=O)COc2c(C)cccc2C)cc1	0.594	1.83	40.6*	·	·	-83.4
COc1ccc(/C=C(\CC(=O)O)c2nc3ccccc3o2)cc1	1.11	1.13	-10.7	1.1	-11.5	-13.3
Cc1cc(OCCCCn2ccnc2)cc(C)c1Cl	0.961	1.15	3.9	16.1*	i	-15.0
Cc1ccc(NC2=NC(C(=O)Nc3ccc(C)c(C)c3)CC(=O)N2)cc1 (stereo unspecified)	0.931	1.1	6.9	2*	-96.3	-10.3
Cc1nn(-c2ccccc2)c(C)c1C(=O)N1CCN(S(=O)(=O)c2ccccc2)CC1	0.991	0.953	0.9	·	·	4.7
Cc1ccc(NC(=O)C2CCN(S(=O)(=O)c3ccc(N4CCCC4=O)cc3)CC2)cc1Cl	2.63*	1.81	-162.7	·	·	-81.4
O=C(Nc1cc(C(F)(F)F)cc(C(F)(F)F)c1)Nc1cnn(-c2ccc([N+](=O)[O-])cc2)c1C(F)(F)F	0.889	1.04	11.1	·	·	-4.4
Cc1cc(C(=O)COC(=O)COc2ccc(C#N)cc2)c(C)n1C1CC1	0.898	0.911	10.2	·	·	8.9
CCOCCCNC(=S)N1C2CCC1CC(NC(=O)Nc1ccc(C(=O)OCC)cc1)C2 (stereo unspecified)	2.2*	1.38	-120.1	1.4	-38.1	-37.9
COc1ccc(C(=O)NNC2=Nc3cccc4cccc2c34)cc1	0.754	1.34	24.6	1.2	-18.6	-34.2
